Experiment [1] can be described thus: Her2 expression decrease, cell viability multiplex – SKBR3 breast tumor cells, AlphaScreen, ATP viability, primary screen (AID 461;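 active = Her2 level under about 52% in both replicate screens, with viability over 70% of control, limit read from the data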;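 as to Her2 level: lower value means less Her2 protein in the cells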;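 as to viability: percent of carrier control wells set as 100% viability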). The settings on record: SKBR3 Her2 protein level, 18-24 h, measured here: SKBR3 viability, ATP luminescence, at 10 µM. For orientation: In Alpha technology, singlet oxygen from a donor bead excites a nearby acceptor bead.
The target in experiment [2] is Receptor tyrosine-protein kinase erbB-2 (Homo sapiens) (UniProt P04626). The description is as above. The settings on record: 18-24 h, at 10 µM, stronger effect = lower value.
Chain of Receptor tyrosine-protein kinase erbB-2 (Homo sapiens) (P04626 whole entry, looked up): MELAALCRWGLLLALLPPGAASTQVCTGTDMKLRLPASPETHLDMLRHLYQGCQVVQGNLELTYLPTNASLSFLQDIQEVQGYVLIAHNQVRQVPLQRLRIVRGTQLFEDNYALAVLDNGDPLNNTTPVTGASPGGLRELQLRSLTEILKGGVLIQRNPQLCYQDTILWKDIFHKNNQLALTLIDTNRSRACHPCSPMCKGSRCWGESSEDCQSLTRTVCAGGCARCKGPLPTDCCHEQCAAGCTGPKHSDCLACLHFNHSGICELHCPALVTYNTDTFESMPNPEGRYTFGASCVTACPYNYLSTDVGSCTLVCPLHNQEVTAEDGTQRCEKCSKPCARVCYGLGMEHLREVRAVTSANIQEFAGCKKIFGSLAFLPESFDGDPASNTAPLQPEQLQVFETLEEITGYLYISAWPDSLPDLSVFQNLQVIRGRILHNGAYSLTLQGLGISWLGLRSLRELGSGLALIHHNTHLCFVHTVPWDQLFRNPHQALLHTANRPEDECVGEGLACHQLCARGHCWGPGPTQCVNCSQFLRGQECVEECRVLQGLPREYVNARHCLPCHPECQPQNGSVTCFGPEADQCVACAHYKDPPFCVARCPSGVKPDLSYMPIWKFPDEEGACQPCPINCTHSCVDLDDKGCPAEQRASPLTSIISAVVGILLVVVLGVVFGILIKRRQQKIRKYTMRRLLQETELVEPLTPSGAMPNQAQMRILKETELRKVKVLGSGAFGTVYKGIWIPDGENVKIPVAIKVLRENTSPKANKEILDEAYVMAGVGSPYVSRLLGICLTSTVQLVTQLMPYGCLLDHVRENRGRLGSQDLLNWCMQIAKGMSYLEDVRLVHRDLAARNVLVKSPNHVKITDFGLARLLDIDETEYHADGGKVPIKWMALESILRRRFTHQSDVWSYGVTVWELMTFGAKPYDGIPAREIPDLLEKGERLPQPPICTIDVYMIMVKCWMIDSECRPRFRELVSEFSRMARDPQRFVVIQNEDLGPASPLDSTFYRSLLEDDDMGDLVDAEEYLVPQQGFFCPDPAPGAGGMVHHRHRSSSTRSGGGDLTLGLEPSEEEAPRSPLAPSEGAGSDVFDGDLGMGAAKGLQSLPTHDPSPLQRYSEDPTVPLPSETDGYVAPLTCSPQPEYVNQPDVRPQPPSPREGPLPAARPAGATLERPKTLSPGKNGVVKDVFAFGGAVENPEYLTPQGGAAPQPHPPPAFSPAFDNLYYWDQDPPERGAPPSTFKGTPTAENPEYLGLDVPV
Experiment [3] can be described thus: reduced viability of SK-BR-3 breast cancer cells – cell-based, 24 h, human, pilot screen (AID 572;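 active = viability at or below 10% of carrier control in both of two separate runs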;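 also: compound exposure lasted between 18 and 24 h rather than exactly 24 h; 100% = carrier-treated control wells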). The note with it: SK-BR-3 viability, CellTiter-Glo luminescence, at 10 µM, stronger effect = lower value. On the technique in general: ATP-based viability assays read luminescence as a measure of living cells.
A short description of experiment [4]: HUVEC growth inhibition – cell-based, human, primary screen (AID 575;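 active = viability at or below 30% in both replicate assays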;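 also: 100% = median of untreated cell wells with 0.1% DMSO on each plate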). The note with it: HUVEC proliferation, CellTiter-Glo luminescence, 72 h; at 10 µM; stronger effect = lower value. In a few lines:
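Timing: 72 h treatment at 37 °C; material: HUVEC primary cells; technique: CellTiter-Glo luminescence measuring cellular ATP; controls: vehicle and MePR control wells; measure: percent of median DMSO-control luminescence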

A short description of experiment [5]: H69AR cell proliferation blockers – human, duplicate replicates, primary screen (AID 580;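 active = viability at or under a set limit in both replicates, limit being median viability minus 3 SD, cut at about 48% in these data, passing the limit was not always enough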;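 also: 100% = mean luminescence of untreated wells and 0% = no signal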). The note with it: H69AR lung tumor cells viability, ATP luminescence, 72 h; at 10 µM; stronger effect = lower value.
Experiment [6] is described as follows: MRP1 drug-resistance reversers in H69AR cells – cell-based, doxorubicin co-treatment, pilot screen (AID 601;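 active = viability loss from added drug above about 55%, and viability with drug at most 40%, in both replicates, limit read from the data, passing the limit was not always enough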). The note with it: CellTiter-Glo, 72 h, at 10 µM; for differential viability (reversal): stronger effect = higher value.
The nature of experiment [7]: yeast transport mutant growth inhibition pilot in 384-well plates, post-Golgi transport modulator project (AID 636; in the data active = inhibition above about 31%). The note with it: absorbance 615 nm, about 18 h, stronger effect = higher value.
A short description of experiment [8]: growth suppression of yeast trafficking mutant, preliminary HTS, modulators of trafficking downstream of Golgi apparatus project, 1536-format plate, OD 615 nm (AID 637). The note with it: yeast transport mutant growth, absorbance 615 nm, 18 h; stronger effect = higher value.
Setting [9] is: H69AR cells + 2 uM doxorubicin, measured here: viability with 2 uM doxorubicin, stronger effect = lower value.
Setting [10] is: H69AR cells, compound alone cytotoxicity.

The source made the active and inactive calls. Rule as the data show it, unless noted: active = inhibition above about 30%; inactive = the rest.

Turning to `CCCN(Cc1cc2cc(C)ccc2[nH]c1=O)C(=O)c1cccc(OC)c1`, the viability was 114% in experiment [1]; 114% (inactive) in experiment [3]; 70.6% (inactive) in experiment [4]; 81.2% (inactive) in experiment [5]; 82.1% in experiment [6] (setting [9]); 81.2% in experiment [6] (setting [10]). In addition, in experiment [2], the Her2 level was 91% (inactive). In addition, the differential viability (reversal) in experiment [6] (H69AR cells + 2 uM doxorubicin) is -0.89% (inactive). Besides, the inhibition was -7.07% (inactive) in experiment [7] and -0.65% (inactive) in experiment [8].

On to `CCOC(=O)N1CCC(N2CC34C=CC(O3)C(C(=O)O)C4C2=O)CC1` (stereo not given), for which the viability in experiment [1] is 102%; in experiment [3] it was 102% (inactive); in experiment [4] it was 92.4% (inactive); in experiment [5] it was 100% (inactive); in experiment [6] (setting [9]), 81.8%; in experiment [6] (setting [10]), 100%. In experiment [2], the Her2 level is 99.5% (inactive). The differential viability (reversal) in experiment [6] (H69AR cells + 2 uM doxorubicin) is 18.3% (inactive). Also, the figures for the inhibition in experiment [7] and in experiment [8] were -3.73% (inactive) and -4.26% (inactive), respectively.

Consider `CCNC(=O)N1c2ccc(OCC)cc2C(C)=CC1(C)C`, for which the viability in experiment [1] was 95.5%; in experiment [3] it was 95.5% (inactive); in experiment [4] it was 106% (inactive); in experiment [5] it was 89.3% (inactive); in experiment [6] (setting [9]) it was 90.8%; in experiment [6] (setting [10]), 89.3%. Besides, in experiment [2], the Her2 level is 99.5% (inactive). In addition, the differential viability (reversal) in experiment [6] (H69AR cells + 2 uM doxorubicin) was -1.44% (inactive). In addition, the inhibition was -7.76% (inactive) in experiment [7] and -1.15% (inactive) in experiment [8].

As to `Cc1cc(C)n(-c2cc(N3CCOCC3)nc(-c3ccccc3)n2)n1`, the viability was 85% in experiment [1]; 85% (inactive) in experiment [3]; 75.7% (inactive) in experiment [4]; 73.6% (inactive) in experiment [5]; 81% in experiment [6] (setting [9]); 73.6% in experiment [6] (setting [10]). In addition, in experiment [2], the Her2 level was 104% (inactive). Besides, the differential viability (reversal) in experiment [6] (H69AR cells + 2 uM doxorubicin) is -7.4% (inactive). The inhibition in experiment [7] was -5.79% (inactive); in experiment [8], 4.17% (inactive).

As for `COc1ccc2nc(N3CCC(C)CC3)c(C#N)cc2c1`, the viability is 108% in experiment [1]; 108% (inactive) in experiment [3]; 86.6% (inactive) in experiment [4]; 26.8% (active) in experiment [5]; 23% in experiment [6] (setting [9]); 26.8% in experiment [6] (setting [10]). Moreover, the Her2 level in experiment [2] is 101% (inactive). Moreover, the differential viability (reversal) in experiment [6] (H69AR cells + 2 uM doxorubicin) was 3.77% (inactive). The inhibition was -5.33% (inactive) in experiment [7] and 2.62% (inactive) in experiment [8].

With `CCC(=O)Nc1cc2nn(-c3ccccc3)nc2cc1Cl`, the viability in experiment [1] was 91%; in experiment [3] it was 91% (inactive); in experiment [4], 55% (inactive); in experiment [5], 68.2% (inactive); in experiment [6] (setting [9]), 70.9%; in experiment [6] (setting [10]), 68.2%. In addition, the Her2 level in experiment [2] was 90.5% (inactive). In experiment [6] (H69AR cells + 2 uM doxorubicin), the differential viability (reversal) is -2.75% (inactive). The inhibition in experiment [7] is -7.57% (inactive); in experiment [8] it was 5.9% (inactive).

On to `CCCCN(Cc1cc2cc(OC)ccc2[nH]c1=O)C(=O)COc1ccccc1`, for which the viability in experiment [1] is 73%; in experiment [3] it was 73% (inactive); in experiment [4], 108% (inactive); in experiment [5], 93.6% (inactive); in experiment [6] (setting [9]), 98.1%; in experiment [6] (setting [10]) it was 93.6%. Besides, the Her2 level in experiment [2] is 79% (inactive). Moreover, the differential viability (reversal) in experiment [6] (H69AR cells + 2 uM doxorubicin) is -4.48% (inactive). The figures for the inhibition in experiment [7] and in experiment [8] were -0.13% (inactive) and 0.82% (inactive), respectively.

For the molecule `O=C(CN1CCCC1)Nc1ccc(NC(=O)Nc2ccccc2)cc1`, the viability in experiment [1] was 92.5%; in experiment [3], 92.5% (inactive); in experiment [4], 75.3% (inactive); in experiment [5], 95.3% (inactive); in experiment [6] (setting [9]), 94.9%; in experiment [6] (setting [10]) it was 95.3%. For the same molecule, the Her2 level in experiment [2] was 110% (inactive). The differential viability (reversal) in experiment [6] (H69AR cells + 2 uM doxorubicin) was 0.39% (inactive). For the same molecule, the inhibition in experiment [7] is 0% (inactive); in experiment [8] it was -6.39% (inactive).

Turning to `O=C(O)C1CC(=O)N(c2ccc(OCc3ccccc3Cl)cc2)C1` (stereo not given), the viability in experiment [1] is 83%; in experiment [3] it was 83% (inactive); in experiment [4], 95.9% (inactive); in experiment [5], 90% (inactive); in experiment [6] (setting [9]), 81.6%; in experiment [6] (setting [10]) it was 90%. Also, in experiment [2], the Her2 level is 92.5% (inactive). The differential viability (reversal) in experiment [6] (H69AR cells + 2 uM doxorubicin) was 8.43% (inactive). For the same molecule, the inhibition in experiment [7] is 0% (inactive); in experiment [8], 17.8% (inactive).

In the case of `CS(=O)(=O)N(CC(=O)Nc1ccc2c(c1)OCCO2)Cc1ccccc1`, the viability is 93.5% in experiment [1]; 93.5% (inactive) in experiment [3]; 107% (inactive) in experiment [4]; 99.5% (inactive) in experiment [5]; 87.2% in experiment [6] (setting [9]); 99.5% in experiment [6] (setting [10]). Further, the Her2 level in experiment [2] is 92% (inactive). Besides, in experiment [6] (H69AR cells + 2 uM doxorubicin), the differential viability (reversal) is 12.3% (inactive). For the same molecule, the inhibition in experiment [7] was -4.93% (inactive); in experiment [8] it was -0.79% (inactive).

Regarding `COc1ccc(CNC(=O)CCc2nc(-c3ccccc3F)no2)c(OC)c1`, the viability in experiment [1] was 80%; in experiment [3], 80% (inactive); in experiment [4], 90% (inactive); in experiment [5] it was 95.9% (inactive); in experiment [6] (setting [9]) it was 92.2%; in experiment [6] (setting [10]) it was 95.9%. Also, in experiment [2], the Her2 level was 95% (inactive). In experiment [6] (H69AR cells + 2 uM doxorubicin), the differential viability (reversal) is 3.65% (inactive). In addition, the values for the inhibition in experiment [7] and in experiment [8] were -4.08% (inactive) and -0.17% (inactive), respectively.

Consider `Cc1nc2ccccn2c1P(=O)(N1CCCCC1)N1CCCCC1`, for which the viability was 92.5% in experiment [1]; 92.5% (inactive) in experiment [3]; 117% (inactive) in experiment [4]; 91% (inactive) in experiment [5]; 89.3% in experiment [6] (setting [9]); 91% in experiment [6] (setting [10]). The Her2 level in experiment [2] is 112% (inactive). Also, in experiment [6] (H69AR cells + 2 uM doxorubicin), the differential viability (reversal) was 1.72% (inactive). Moreover, the inhibition was -2.93% (inactive) in experiment [7] and 0% (inactive) in experiment [8].

For `COCC(=O)N(Cc1nc2ccccc2c(=O)[nH]1)Cc1cccs1`, the viability is 103% in experiment [1]; 103% (inactive) in experiment [3]; 93.3% (inactive) in experiment [4]; 98.8% (inactive) in experiment [5]; 101% in experiment [6] (setting [9]); 98.8% in experiment [6] (setting [10]). The Her2 level in experiment [2] is 100% (inactive). Further, the differential viability (reversal) in experiment [6] (H69AR cells + 2 uM doxorubicin) was -2.5% (inactive). The inhibition in experiment [7] is -3.07% (inactive); in experiment [8], -0.65% (inactive).

Turning to `O=C1C(Cl)=C(N2CCOCC2)C(=O)N1CCc1ccccc1`, the viability in experiment [1] was 104%; in experiment [3], 104% (inactive); in experiment [4] it was 89.3% (inactive); in experiment [5], 71.3% (inactive); in experiment [6] (setting [9]), 71.3%; in experiment [6] (setting [10]), 71.3%. The Her2 level in experiment [2] was 84% (inactive). The differential viability (reversal) in experiment [6] (H69AR cells + 2 uM doxorubicin) was 0.02% (inactive). For the same molecule, the inhibition in experiment [7] was -6.27% (inactive); in experiment [8] it was -1.11% (inactive).

The viability is a read-out of living cells in per cent, often relative to untreated cells. A word on the inhibition: it is the change of the read-out against control, counted positive when it falls.

For the origin of these results see PubChem BioAssay.
